Data published in ChEMBL document CHEMBL1687801, “Pharmacokinetics-pharmacodynamics of a respiratory syncytial virus fusion inhibitor in the cotton rat model” (Antimicrob Agents Chemother, 2010).
Values after ≈ are worked out from the molar mass of the structure shown.

How the values were obtained:
[1] = Drug level in Sprague-Dawley rat lung tissue at 10 mg/kg, iv administered as single bolus dose measured after 3 hrs; format: ADME, organism-based; parameters: dose 10 mg/kg, route intravenous; details: read-out: Drug uptake
[2] = AUC (0 to 24 hrs) in Sprague-Dawley rat plasma at 10 mg/kg, iv administered as single bolus dose; format: ADME, organism-based; parameters: time < 24 hr, dose 10 mg/kg, route intravenous
[3] = tested on: Respiratory syncytial virus; experiment: Antiviral activity against respiratory syncytial virus long strain infected in cotton rat assessed as log reduction in epithelial lining fluid viral load at 25 mg/kg, sc single dose administered 24 hrs before viral infection by qRT-PCR assay; format: functional; details: route subcutaneous
How it was run: (§1)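 Nanocrystal suspension was given as a single s.c. dose to cotton rats (six per cohort). RSV Long (10⁶ PFU) was inoculated intranasally 24 h later. On day 4, BALF from a single 2.5 ml PBS lavage was lysed with DTT and lysis buffer, and RNA was extracted with an internal control. Monoplex real-time RT-PCR was run in duplicate against an eight-point 10-fold RSV RNA standard. Titers were urea-corrected to ELF; reduction was taken versus untreated controls.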

[4] = Drug level in Sprague-Dawley rat bronchoalveolar lavage fluid at 10 mg/kg, iv administered as single bolus dose measured after 3 hrs; format: ADME, organism-based, Lung; parameters: dose 10 mg/kg, route intravenous; details: read-out: Drug uptake
[5] = tested on: Respiratory syncytial virus; experiment: Antiviral activity against respiratory syncytial virus long strain infected in cotton rat assessed as log reduction in epithelial lining fluid viral load at 100 mg/kg, sc single dose administered 24 hrs before viral infection by plaque assay; format: functional; details: route subcutaneous
How it was run: (§2)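 Cotton rats (60–100 g, six per dose cohort) received one s.c. dose of an aqueous slow-release nanocrystal suspension. At 24 h they were anesthetized with isoflurane and given 10⁶ PFU RSV Long intranasally in 0.1 ml. On day 4 lungs were lavaged once with 2.5 ml PBS. BALF supernatant was plaque-titrated on Vero cells (7 days, 37°C, methylene blue). Titers were urea-corrected to ELF; log reduction was taken versus untreated infected controls.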

Lung = experiment: AUC (0 to 24 hrs) in Sprague-Dawley rat lung tissue at 10 mg/kg, iv administered as single bolus dose; format: ADME, organism-based; parameters: time < 24 hr, dose 10 mg/kg, route intravenous; details: in vivo
[6] = Volume of distribution at steady state in Sprague-Dawley rat plasma at 10 mg/kg, iv administered as single bolus dose; format: ADME, organism-based; parameters: dose 10 mg/kg, route intravenous; details: read-out: Vdss
[7] = tested on: Respiratory syncytial virus; experiment: Antiviral activity against respiratory syncytial virus long strain infected in cotton rat assessed as log reduction in epithelial lining fluid viral load at 12.5 mg/kg, sc single dose administered 24 hrs before viral infection by qRT-PCR assay; format: functional; details: route subcutaneous; how it was run: as §1
[8] = tested on: Respiratory syncytial virus; experiment: Antiviral activity against respiratory syncytial virus long strain infected in cotton rat assessed as maximum reduction in epithelial lining fluid viral load at 200 ng/ml plasma concentration; format: functional; parameters: scale not given: the % may be the effect or the level left
How it was run: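 Plasma was drawn at 24 h after single s.c. nanocrystal doses (12.5–200 mg/kg) to cotton rats, just before intranasal RSV inoculation, and assayed by LC-MS/MS. Individual day-4 plaque-assay ELF titer reductions were plotted against this plasma concentration and fitted to a simple E_max model, E = (E_max × C24h)/(C24h + EC50).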

[9] = tested on: Respiratory syncytial virus; experiment: microbe, parasite or virus in culture; details: human respiratory syncytial virus, long, HeLaM
[10] = AUC (0 to 24 hrs) in Sprague-Dawley rat bronchoalveolar lavage fluid at 10 mg/kg, iv administered as single bolus dose; format: ADME, organism-based, Lung; parameters: time < 24 hr, dose 10 mg/kg, route intravenous; details: in vivo
Plasma = experiment: Drug level in cotton rat plasma at 12.5 - 200 mg/kg, sc administered as single dose measured after 24 hrs; format: ADME, organism-based; parameters: dose 200 mg/kg, route subcutaneous; details: in vivo
[11] = tested on: Respiratory syncytial virus; experiment: Antiviral activity against respiratory syncytial virus long strain infected in cotton rat assessed as log reduction in epithelial lining fluid viral load at 25 mg/kg, sc single dose administered 24 hrs before viral infection by plaque assay; format: functional; details: route subcutaneous; how it was run: as §2
[12] = Ratio of AUC (0 to 24 hrs) in Sprague-Dawley rat lung tissue to plasma; format: ADME
[13] = tested on: Respiratory syncytial virus; experiment: Antiviral activity against respiratory syncytial virus long strain infected in cotton rat assessed as log reduction in epithelial lining fluid viral load at 50 mg/kg, sc single dose administered 24 hrs before viral infection by plaque assay; format: functional; details: route subcutaneous; how it was run: as §2
[14] = tested on: Respiratory syncytial virus; experiment: Antiviral activity against respiratory syncytial virus long strain infected in cotton rat assessed as log reduction in epithelial lining fluid viral load at 12.5 mg/kg, sc single dose administered 24 hrs before viral infection by plaque assay; format: functional; details: route subcutaneous; how it was run: as §2
[15] = tested on: Respiratory syncytial virus; experiment: Antiviral activity against respiratory syncytial virus long strain infected in cotton rat assessed as log reduction in epithelial lining fluid viral load at 200 mg/kg, sc single dose administered 24 hrs before viral infection by qRT-PCR assay; format: functional; details: route subcutaneous; how it was run: as §1
[16] = Drug level in Sprague-Dawley rat plasma at 10 mg/kg, iv administered as single bolus dose measured after 3 hrs; format: ADME, organism-based; parameters: dose 10 mg/kg, route intravenous; details: read-out: Drug uptake
[17] = tested on: Respiratory syncytial virus; experiment: Antiviral activity against respiratory syncytial virus long strain infected in cotton rat assessed as log reduction in epithelial lining fluid viral load at 100 mg/kg, sc single dose administered 24 hrs before viral infection by qRT-PCR assay; format: functional; details: route subcutaneous; how it was run: as §1
[18] = Drug level in cotton rat bronchoalveolar lavage fluid at 10 mg/kg, iv administered as single bolus dose measured after 3 hrs; format: ADME, organism-based, Lung; parameters: dose 10 mg/kg, route intravenous; details: read-out: Drug uptake
[19] = Clearance in Sprague-Dawley rat plasma at 10 mg/kg, iv administered as single bolus dose; format: ADME, organism-based; parameters: dose 10 mg/kg, route intravenous
[20] = tested on: Respiratory syncytial virus; experiment: Antiviral activity against respiratory syncytial virus long strain infected in cotton rat assessed as log reduction in epithelial lining fluid viral load at 50 mg/kg, sc single dose administered 24 hrs before viral infection by qRT-PCR assay; format: functional; details: route subcutaneous; how it was run: as §1
[21] = tested on: Respiratory syncytial virus; experiment: Antiviral activity against respiratory syncytial virus long strain infected in cotton rat assessed as log reduction in epithelial lining fluid viral load at 200 mg/kg, sc single dose administered 24 hrs before viral infection by plaque assay; format: functional; details: route subcutaneous; how it was run: as §2
[22] = Drug level in cotton rat epithelial lining fluid at 10 mg/kg, iv administered as single bolus dose measured after 3 hrs; format: ADME, organism-based; parameters: dose 10 mg/kg, route intravenous; details: read-out: Drug uptake

concentration at 3 h [1]: 9400 ng/mL | AUC(0-t) at 24 h [2]: 1100 ng·h/mL | concentration at 3 h [4]: 11 ng/mL | AUC (Lung): 131000 ng·h/mL | Vd [6]: 55 L/kg | EC50 [9]: 0.07 ng/mL (≈ 0.125 nM) | AUC [10]: 170 ng·h/mL | Drug uptake (Plasma): Active | Kp [12]: 122 | concentration at 3 h [16]: 63 ng/mL | concentration at 3 h [18]: 23 ng/mL | clearance [19]: 143 mL/min/kg | concentration at 3 h [22]: 392 ng/mL
SMILES: Cc1ccc(CCCO)c(NCc2ccc3nc(NCCCN4CCOCC4)n(Cc4nc(C)ccc4O)c3c2)c1
log10PFU/ml [3]: 0.6 | log10PFU/ml [5]: 0.8 | log10PFU/ml [7]: 0.5 | Activity [8]: 50% | log10PFU/ml [11]: 0.3 | log10PFU/ml [13]: 0.4 | log10PFU/ml [14]: 0.2 | log10PFU/ml [15]: 2.2 | log10PFU/ml [17]: 1.7 | log10PFU/ml [20]: 1.1 | log10PFU/ml [21]: 1.2
